Laboratory results taken from ChEMBL document CHEMBL2086296, “Synthesis of novel quinoline-2-one based chalcones of potential anti-tumor activity” (Eur J Med Chem, 2012).

Legend:
NCI-H23 = assay: Cytotoxicity against human NCI-H23 cells after 24 hrs by SRB assay; type: cell-based; details: nci-h23, 24 h
Outline: (§1)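 NCI 60-cell screen. Cells grown in RPMI 1640 with 5% FBS and 2 mM L-glutamine, seeded at 5,000–40,000 cells/well, preincubated 24 h at 37 °C in 5% CO2. Drug stock in DMSO, diluted in medium with gentamicin; five final concentrations, 100, 10, 1.0, 0.1 and […]. Time-zero plates were TCA-fixed. Protein read by SRB staining; GI50, TGI and LC50 taken relative to time-zero.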

SK-MEL-28 [1] = assay: (§2) Cytotoxicity against human SK-MEL-28 cells after 24 hrs by SRB assay; type: cell-based; details: sk-mel-28, 24 h; outline: as §1
SF-295 [2] = assay: (§3) Cytotoxicity against human SF295 cells after 24 hrs by SRB assay; type: functional; details: SF-295, 24 h
Outline: (§4)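 NCI 60-line screen. Cells in RPMI 1640 with 5% FBS and 2 mM L-glutamine, seeded at 5,000–40,000 cells/well by doubling time, then incubated 24 h at 37 °C, 5% CO2 before dosing. Time-zero plates fixed with TCA at drug addition. DMSO stocks diluted in medium with gentamicin to five concentrations, […]. Protein read by SRB staining. GI50, TGI and LC50 derived relative to control and time-zero.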

COLO 205 [3] = assay: (§5) Cytotoxicity against human COLO205 cells after 24 hrs by SRB assay; type: cell-based; details: colo 205, 24 h; outline: as §1
SN12C [4] = assay: (§6) Cytotoxicity against human SN12C cells after 24 hrs by SRB assay; type: functional; outline: as §4
HOP-92 [5] = assay: (§7) Cytotoxicity against human HOP92 cells after 24 hrs by SRB assay; type: functional; details: HOP-92, 24 h; outline: as §4
UO-31 [6] = assay: (§8) Cytotoxicity against human UO31 cells after 24 hrs by SRB assay; type: functional; details: UO-31, 24 h
Outline: (§9)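 NCI 60-cell screen. Cells are grown in RPMI 1640 with 5% FBS and 2 mM L-glutamine and seeded at 5,000–40,000 cells/well according to doubling time. They are preincubated 24 h at 37 °C in 5% CO2, and Tz plates are TCA-fixed at drug addition. Drug stock is in DMSO, diluted in medium with gentamicin, and tested at five concentrations (100, 10, 1.0, 0.1, […]). Protein is read by SRB staining. GI50, TGI and LC50 are derived relative to time-zero and control wells.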

COLO 205 [7] = assay: as §5; type: functional; details: COLO 205, 24 h; outline: as §4
UACC-62 = assay: Cytotoxicity against human UACC62 cells after 24 hrs by SRB assay; type: cell-based; details: uacc-62, 24 h
Outline: (§10)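 NCI 60-cell-line screen: cells grown in RPMI 1640 with 5% FBS and 2 mM L-glutamine, seeded at 5,000–40,000 cells/well by doubling time, and preincubated 24 h at 37 °C in 5% CO2. Time-zero plates were TCA-fixed. DMSO stocks were diluted in medium with gentamicin to five concentrations (100, 10, 1.0, 0.1, […]). Protein was read by SRB, and GI50, TGI and LC50 were derived against time-zero.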

NCI-H322M = assay: Cytotoxicity against human NCI-H322M cells after 24 hrs by SRB assay; type: functional; outline: as §4
[8] = Cytotoxicity against human Hs 578T cells after 24 hrs by SRB assay; type: functional; outline: as §4
Malme-3M [9] = assay: (§11) Cytotoxicity against human MALME-3M cells after 24 hrs by SRB assay; type: cell-based; outline: as §1
ACHN = assay: Cytotoxicity against human ACHN cells after 24 hrs by SRB assay; type: functional; outline: as §4
IGROV-1 [10] = assay: (§12) Cytotoxicity against human IGROV1 cells after 24 hrs by SRB assay; type: cell-based; details: igrov-1, 24 h; outline: as §1
UO-31 [11] = assay: as §8; type: cell-based; details: uo-31, 24 h; outline: as §10
BT-549 = assay: Cytotoxicity against human BT549 cells after 24 hrs by SRB assay; type: functional; details: BT-549, 24 h; outline: as §4
A549 = assay: Cytotoxicity against human A549 cells after 24 hrs by SRB assay; type: cell-based; details: a549, 24 h; outline: as §1
SW-620 = assay: Cytotoxicity against human SW620 cells after 24 hrs by SRB assay; type: cell-based; details: sw-620, 24 h; outline: as §10
NCI-H460 = assay: Cytotoxicity against human NCI-H460 cells after 24 hrs by SRB assay; type: cell-based; details: nci-h460, 24 h; outline: as §1
Malme-3M [12] = assay: as §11; type: functional; outline: as §4
SNB-19 = assay: Cytotoxicity against human SNB19 cells after 24 hrs by SRB assay; type: functional; details: SNB-19, 24 h; outline: as §9
HL-60 = assay: Cytotoxicity against human HL60 cells after 24 hrs by SRB assay; type: functional; details: HL-60, 24 h; outline: as §4
SF-295 [13] = assay: as §3; type: cell-based; details: sf-295, 24 h; outline: as §1
SN12C [14] = assay: as §6; type: cell-based; outline: as §10
MCF7 = assay: Cytotoxicity against human MCF7 cells after 24 hrs by SRB assay; type: cell-based; details: mcf7, 24 h; outline: as §1
NCI/ADR-RES = assay: Cytotoxicity against human NCI/ADR-RES cells after 24 hrs by SRB assay; type: cell-based; outline: as §1
HOP-62 = assay: Cytotoxicity against human HOP62 cells after 24 hrs by SRB assay; type: cell-based; details: hop-62, 24 h; outline: as §1
SK-MEL-28 [15] = assay: as §2; type: functional; details: SK-MEL-28, 24 h; outline: as §4
SNB-75 = assay: Cytotoxicity against human SNB75 cells after 24 hrs by SRB assay; type: functional; details: SNB-75, 24 h; outline: as §9
NCI-H522 = assay: Cytotoxicity against human NCI-H522 cells after 24 hrs by SRB assay; type: cell-based; details: nci-h522, 24 h; outline: as §1
SR = assay: Cytotoxicity against human SR cells after 24 hrs by SRB assay; type: functional; outline: as §9
MDA-MB-231 = assay: Cytotoxicity against human MDA-MB-231 cells after 24 hrs by SRB assay; type: functional; details: MDA-MB-231, 24 h; outline: as §4
HOP-92 [16] = assay: as §7; type: cell-based; details: hop-92, 24 h; outline: as §1
TK-10 = assay: Cytotoxicity against human TK10 cells after 24 hrs by SRB assay; type: functional; details: TK-10, 24 h; outline: as §9
SF-268 = assay: Cytotoxicity against human SF268 cells after 24 hrs by SRB assay; type: cell-based; details: sf-268, 24 h; outline: as §1
HCT-15 = assay: Cytotoxicity against human HCT15 cells after 24 hrs by SRB assay; type: functional; details: HCT-15, 24 h; outline: as §4
IGROV-1 [17] = assay: as §12; type: functional; details: IGROV-1, 24 h; outline: as §4
MDA-MB-468 = assay: Cytotoxicity against human MDA-MB-468 cells after 24 hrs by SRB assay; type: cell-based; details: mda-mb-468, 24 h; outline: as §1

**Q.** Which LC50 (NCI-H23) does the source give for `O=C(/C=C/c1cc2ccccc2[nH]c1=O)c1ccc(O)cc1` here?
**A.** Its LC50 is > 100 µM.

**Q.** What about the LC50 (SK-MEL-28 [1]) of the same molecule?
**A.** Its LC50 is 66.3 µM.

**Q.** What about the GI50 (SF-295 [2]) of the same molecule?
**A.** The GI50 was 7.04 µM.

**Q.** And the TGI (SF-295 [2])?
**A.** Its TGI is 44 µM.

**Q.** And the LC50 (COLO 205 [3])?
**A.** The LC50 was 76.8 µM.

**Q.** What about the GI50 (SN12C [4]) of the same molecule?
**A.** Its GI50 is 3.48 µM.

**Q.** And the TGI (SN12C [4])?
**A.** Its TGI is 16 µM.

**Q.** What about the GI50 (HOP-92 [5]) of the same molecule?
**A.** Its GI50 is 3.26 µM.

**Q.** And the TGI (HOP-92 [5])?
**A.** Its TGI is 23.2 µM.

**Q.** What about the GI50 (UO-31 [6]) of the same molecule?
**A.** The GI50 was 4.38 µM.

**Q.** And the TGI (UO-31 [6])?
**A.** The TGI was 26.6 µM.

**Q.** What about the GI50 (COLO 205 [7]) of the same molecule?
**A.** The GI50 was 4.05 µM.

**Q.** What about the TGI (COLO 205 [7]) of the same molecule?
**A.** The TGI was 19.7 µM.

**Q.** What about the LC50 (UACC-62) of the same molecule?
**A.** The LC50 was 39.6 µM.

**Q.** And the GI50 (NCI-H322M)?
**A.** The GI50 was 3.98 µM.

**Q.** And the TGI (NCI-H322M)?
**A.** The TGI was 16.8 µM.

**Q.** What about the GI50 [8] of the same molecule?
**A.** Its GI50 is 6.15 µM.

**Q.** What about the TGI [8] of the same molecule?
**A.** Its TGI is > 100 µM.

**Q.** And the LC50 (Malme-3M [9])?
**A.** The LC50 was > 100 µM.

**Q.** And the GI50 (ACHN)?
**A.** The GI50 was 2.67 µM.

**Q.** And the TGI (ACHN)?
**A.** The TGI was 8.86 µM.

**Q.** What about the LC50 (IGROV-1 [10]) of the same molecule?
**A.** The LC50 was > 100 µM.

**Q.** What about the LC50 (UO-31 [11]) of the same molecule?
**A.** Its LC50 is > 100 µM.

**Q.** What about the GI50 (BT-549) of the same molecule?
**A.** The GI50 was 1.95 µM.

**Q.** What about the TGI (BT-549) of the same molecule?
**A.** The TGI was 5.35 µM.

**Q.** And the LC50 (A549)?
**A.** The LC50 was 89.9 µM.

**Q.** And the LC50 (SW-620)?
**A.** Its LC50 is > 100 µM.

**Q.** And the LC50 (NCI-H460)?
**A.** The LC50 was > 100 µM.

**Q.** What about the GI50 (Malme-3M [12]) of the same molecule?
**A.** Its GI50 is 10.4 µM.

**Q.** What about the TGI (Malme-3M [12]) of the same molecule?
**A.** Its TGI is 33.6 µM.

**Q.** And the GI50 (SNB-19)?
**A.** Its GI50 is 4.59 µM.

**Q.** And the TGI (SNB-19)?
**A.** Its TGI is 18 µM.

**Q.** And the GI50 (HL-60)?
**A.** The GI50 was 2.66 µM.

**Q.** What about the TGI (HL-60) of the same molecule?
**A.** The TGI was 6.86 µM.

**Q.** And the LC50 (SF-295 [13])?
**A.** Its LC50 is > 100 µM.

**Q.** What about the LC50 (SN12C [14]) of the same molecule?
**A.** The LC50 was > 100 µM.

**Q.** And the LC50 (MCF7)?
**A.** The LC50 was 82.9 µM.

**Q.** What about the LC50 (NCI/ADR-RES) of the same molecule?
**A.** The LC50 was > 100 µM.

**Q.** What about the LC50 (HOP-62) of the same molecule?
**A.** Its LC50 is 85.2 µM.

**Q.** What about the GI50 (SK-MEL-28 [15]) of the same molecule?
**A.** The GI50 was 5.11 µM.

**Q.** What about the TGI (SK-MEL-28 [15]) of the same molecule?
**A.** The TGI was 19.5 µM.

**Q.** And the GI50 (SNB-75)?
**A.** Its GI50 is 9.3 µM.

**Q.** And the TGI (SNB-75)?
**A.** Its TGI is 23 µM.

**Q.** And the LC50 (NCI-H522)?
**A.** Its LC50 is 6.36 µM.

**Q.** And the GI50 (SR)?
**A.** Its GI50 is 1.66 µM.

**Q.** And the GI50 (MDA-MB-231)?
**A.** The GI50 was 2.31 µM.

**Q.** And the TGI (MDA-MB-231)?
**A.** Its TGI is 15 µM.

**Q.** What about the LC50 (HOP-92 [16]) of the same molecule?
**A.** Its LC50 is > 100 µM.

**Q.** What about the GI50 (TK-10) of the same molecule?
**A.** The GI50 was 3.81 µM.

**Q.** And the TGI (TK-10)?
**A.** Its TGI is 11.8 µM.

**Q.** What about the LC50 (SF-268) of the same molecule?
**A.** The LC50 was > 100 µM.

**Q.** What about the GI50 (HCT-15) of the same molecule?
**A.** Its GI50 is 2.71 µM.

**Q.** What about the TGI (HCT-15) of the same molecule?
**A.** The TGI was 12.8 µM.

**Q.** And the GI50 (IGROV-1 [17])?
**A.** Its GI50 is 4.35 µM.

**Q.** What about the TGI (IGROV-1 [17]) of the same molecule?
**A.** The TGI was 45.1 µM.

**Q.** What about the LC50 (MDA-MB-468) of the same molecule?
**A.** Its LC50 is 19.8 µM.
